Measured values as given in ChEMBL document CHEMBL3407387, “Antioxidant activity and inhibition of α-glucosidase by hydroxyl-functionalized 2-arylbenzo[b]furans” (Eur J Med Chem, 2015).
The source made the active and inactive calls. The rule behind the calls is not given here.

Assays:
[1] = Mixed type inhibition of Saccharomyces cerevisiae alpha-glucosidase using 4-NPGP substrate assessed as equilibrium constant for binding to enzyme by measuring reduction in 4-nitrophenol release pre-incubated for 10 mins before substrate addition by Dixon plot analysis
[2] = test system: Saccharomyces cerevisiae; experiment: Mixed type inhibition of Saccharomyces cerevisiae alpha-glucosidase using 4-NPGP substrate assessed as reduction in 4-nitrophenol release pre-incubated for 10 mins before substrate addition by Lineweaver-Burk plot analysis
Procedure, shortened: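 Double-reciprocal (Lineweaver-Burk) analysis of initial velocities, taken as A405 rate/min, across increasing 4-NPGP concentrations. Inhibitor present at 0, 0.25, 0.5 and 1.0 µM. Run in pH 7.0 phosphate buffer at 30 °C to assign inhibition mode.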

[3] = Mixed type inhibition of Saccharomyces cerevisiae alpha-glucosidase using 4-NPGP substrate assessed as equilibrium constant for binding to enzyme-4-NPGP complex by measuring reduction in 4-nitrophenol release pre-incubated for 10 mins before substrate addition by Dixon plot analysis
[4] = Inhibition of Saccharomyces cerevisiae alpha-glucosidase using 4-NPGP substrate assessed as reduction in 4-nitrophenol release pre-incubated for 10 mins before substrate addition by microplate reader based assay
Procedure, shortened: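 Test compound at 0 to 100 µM premixed with enzyme in 100 mM phosphate buffer, pH 7.0, and held 30 °C for 10 min. Then 12.5 mM 4-NPGP (stock) added and 4-nitrophenol release read at 405 nm. IC50 is the concentration inhibiting 50% of α-glucosidase activity.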

[5] = test system: Saccharomyces cerevisiae; experiment: Mixed type inhibition of Saccharomyces cerevisiae alpha-glucosidase using 4-NPGP substrate assessed as reduction in 4-nitrophenol release pre-incubated for 10 mins before substrate addition by Dixon plot analysis
[6] = Antioxidant activity assessed as DPPH radical scavenging activity incubated for 5 mins by microplate spectrophotometry; type: physicochemical
[7] = Antioxidant activity assessed as DPPH radical scavenging activity; type: physicochemical
Procedure, shortened: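 Compound dissolved in MeOH (0 to 100 µM), mixed with 0.1 mM DPPH, 150 µL final mixture, 37 °C for 5 min; absorbance at 517 nm; IC50 derived from DPPH scavenging.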

[8] = Inhibition of Saccharomyces cerevisiae alpha-glucosidase
Procedure, shortened: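 Compound (0 to 100 µM) premixed with 100 mM phosphate buffer pH 7.0, 30 °C for 10 min; 12.5 mM 4-nitrophenyl glucopyranoside substrate then added; 4-nitrophenol release read at 405 nm; resveratrol and quercetin as positive controls; IC50 = concentration giving 50% inhibition.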

Row | IC50 [4] | IC50 [6] | SMILES | other results
1 | 1.9 µM | 18.5 µM | Oc1ccc(-c2cc3cccc(O)c3o2)cc1O | Ki [1]: 4.21 µM; inhibition [2]: Active; Ki [3]: 13.7 µM; inhibition [5]: Active
2 | 29.8 µM | > 100 µM | Oc1ccc(-c2cc3cc(Br)cc(O)c3o2)cc1 | –
3 | 7.1 µM | 20.6 µM | Oc1cc(Br)c(-c2cc3cccc(O)c3o2)cc1O | –
4 | > 100 µM | > 100 µM | CCOC(=O)/C=C/c1cc(OC)c(OC)cc1-c1cc2cccc(OC)c2o1 | –
5 | 2 µM | 11.7 µM | CCOC(=O)/C=C/c1cc(O)c2oc(-c3cc(O)c(O)c(O)c3)cc2c1 | Ki [1]: 3.19 µM; inhibition [2]: Active; Ki [3]: 11.8 µM; inhibition [5]: Active
6 | 6.4 µM | 18.4 µM | Oc1ccc(-c2cc3c(Br)ccc(O)c3o2)cc1O | –
7 | 31.1 µM | 63.5 µM | Oc1ccc(/C=C/c2cc(O)cc(O)c2)cc1 [RESVERATROL] | IC50 [7]: 38 µM; IC50 [8]: 27.9 µM
8 | > 100 µM | > 100 µM | COc1ccc(-c2cc3cccc(OC)c3o2)cc1OC | –
9 | 7.5 µM | 28.6 µM | Oc1ccc(-c2cc3cc(Br)cc(O)c3o2)cc1O | –
10 | 9.2 µM | 12.8 µM | Oc1cc(-c2cc3cccc(O)c3o2)cc(O)c1O | –
11 | 12.4 µM | 19.4 µM | Oc1cc(-c2cc3c(Br)ccc(O)c3o2)c(Br)c(O)c1O | –
12 | 6.4 µM | 7.8 µM | Oc1cc(Br)c(-c2cc3c(Br)ccc(O)c3o2)cc1O | –
13 | 3 µM | 14.6 µM | Oc1cc(-c2cc3cc(Br)cc(O)c3o2)cc(O)c1O | –
14 | 8.5 µM | 18 µM | Oc1cc(-c2cc3ccccc3o2)c(Br)c(O)c1O | –
15 | > 100 µM | > 100 µM | COc1cc(-c2cc3cc(Br)cc(OC)c3o2)cc(OC)c1OC | –
16 | > 100 µM | > 100 µM | COc1cc(Br)c(-c2cc3cccc(OC)c3o2)cc1OC | –
17 | 8.2 µM | 10.8 µM | Oc1cc(-c2cc3ccccc3o2)cc(O)c1O | –
18 | 5.5 µM | 26.2 µM | CCOC(=O)/C=C/c1cc(O)c(O)cc1-c1cc2cccc(O)c2o1 | –
19 | 7.7 µM | 33.8 µM | Oc1cc(Br)c(-c2cc3ccccc3o2)cc1O | –
20 | 8.9 µM | 16.8 µM | CCOC(=O)/C=C/c1ccc(O)c2oc(-c3ccc(O)c(O)c3)cc12 | –
21 | 23.8 µM | 25.4 µM | CCOC(=O)/C=C/c1cc(O)c2oc(-c3ccc(O)c(O)c3)cc2c1 | –

Row | SMILES | IC50 [4] | IC50 [6] | other results
22 | O=c1c(O)c(-c2ccc(O)c(O)c2)oc2cc(O)cc(O)c12 [QUERCETIN] | 6.6 µM | 6 µM | IC50 [7]: 9.1 µM; IC50 [8]: 5.3 µM
